Bioassay records (PubChem)
Calpain2 inh = calpain II (pig) inhibition | purified calpain II, fluorogenic peptide substrate, 30 min | inhibition, % at 16 µM | hit rate 0.37% among 220,000 | AID 1236;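 active means inhibition above about 50%, limit read from the data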
PMI act satM6P = PMI (human) activation, high substrate | AID 1216 | P34949 | hit rate 0.34% among 190,000 | activation factor at 20 µM | coupled PMI enzyme assay, resazurin fluorescence, 20 min; active compounds read high; 1 = untreated enzyme, 0 = substrate-free blank;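 active means activation factor of 2 or more at 20 µM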
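Material: human phosphomannose isomerase with PGI, G6PDH, diaphorase coupling enzymes; amount: PMI at 15 ng/mL final; also added: Mannose-6-phosphate 1.0 mM (near-saturating) plus 0.22 mM NADP+; incubation: enzyme reaction with compound 20 min at room temperature; signal: resorufin fluorescence (Ex 544/Em 590 nm) from resazurin via diaphorase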
PMI act = activators of human phosphomannose isomerase; activation factor at 20 µM; P34949; purified human PMI, coupled resazurin fluorescence, 20 min; active compounds read high; 1 = vehicle control, 0 substrate-free wells; hit rate 0.005% among 190,000;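 active means activation factor of 2 or more at 20 µM, relative to plate controls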
Rad51 HR inh = blocks human Rad51 in homologous recombination; inhibition, % at 10 µM; Q06609; hit rate 0.085% among 200,000; hRad51 DNA strand exchange, fluorescence dequenching;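 active means inhibition above 40% at the single screening dose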;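 further: 0% = DMSO control wells and 100% = blanks with heterologous ssDNA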
Target sequence (Q06609 whole entry, looked up): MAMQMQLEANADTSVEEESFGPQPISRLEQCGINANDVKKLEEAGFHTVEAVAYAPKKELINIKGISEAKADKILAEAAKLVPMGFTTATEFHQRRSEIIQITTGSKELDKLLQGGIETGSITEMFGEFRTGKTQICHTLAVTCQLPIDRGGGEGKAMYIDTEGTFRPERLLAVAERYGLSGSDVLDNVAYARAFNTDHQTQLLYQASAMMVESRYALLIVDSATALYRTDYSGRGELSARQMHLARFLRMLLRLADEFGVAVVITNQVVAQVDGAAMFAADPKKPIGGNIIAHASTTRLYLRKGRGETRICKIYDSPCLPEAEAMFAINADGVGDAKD
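System: hRad51 filaments on single-stranded DNA; reagent: Fluorescein- and BHQ1-tagged 47-mer duplex; compound dosing: one concentration, 10 µM final; timing: filaments 15 min 37 °C, then compound 30 min; measured by: fluorescein emission 520 nm, excitation 485 nm; benchmarks: per-plate controls and blanks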
Efa HMGR inh = E. faecalis class II HMG-CoA reductase inhibition; purified E. faecalis HMGR, NADPH absorbance 340 nm kinetic; inhibition, % at 10 µM; hit rate 0.41% among 190,000; AID 1066;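 active means inhibition above a set limit, the median over all tested compounds plus 3 SD, cut at about 9.5% in these data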;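 further: enzyme runs in reverse so mevalonate oxidation gives rising NADPH absorbance; 0% = complete reaction with DMSO and 100% = background rate lacking mevalonate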
The depositor's hits bear a star; x = no result shown. This is a sample that favours compounds with a hit; in the whole collection about 1.1% have one here.

SMILES	Calpain2 inh	PMI act satM6P	PMI act	Rad51 HR inh	Efa HMGR inh
ON/C=N/C(=S)Nc1ncc(C(F)(F)F)cc1Cl	10	1	1	-4	18*
Cc1cccc(NC(=O)NCc2ccc3[nH]c(C)cc3c2)c1	97*	0.8	0.8	-3	-4
O=C(C1=C[C@H](C2CC2)C[C@H](OCc2ccc(CO)cc2)O1)N1CCOCC1	-8	0.9	0.9	-8	-1
CCN/N=C(\Cc1nc2ccccc2[nH]1)c1ccccc1	-59	0.9	1	-6	9
O=C(Nc1cccc2oc(=O)ccc12)c1ccc([N+](=O)[O-])cc1[N+](=O)[O-]	64*	1.1	1.2	15	0
Cc1cc(C(=O)N[C@@H](c2ccccc2)[C@]2(C)C[C@H]2[C@@H](C)C(=O)Nc2ccc3ccccc3c2)no1	-40	0.8	0.9	4	-1
CSc1nc(-c2ccc(C)cc2)[nH]c1S(=O)(=O)c1ccccc1	0	1.1	1.1	-5	-6
O=C(O)CC(NC(=O)C1CCCCC1)c1ccc(OC2CCCC2)cc1 (stereo not given)	-22	1	1.1	28	-2
CCC(CC)C(=O)c1c[nH]c(C(=O)NCc2cccs2)c1	-4	1.1	1	38	11*
Nc1c(Cl)cc2c(c1Oc1ccccc1)C(=O)c1ccccc1C2=O	53*	1	0.9	-11	-5
COc1cc(OC)cc(C(=O)n2cnnc2N)c1	11	1	1.1	-5	2
CCOC(=O)/C=C(/C)N1N=C(c2ccc(OC)cc2)CC1c1cccc([N+](=O)[O-])c1 (stereo not given)	-8	2.3*	1.6	x	-3
O=C(c1ccccc1)c1c[nH]c(C(=O)NNc2ccccc2)c1	-21	2.3*	1.7	3	0
NC(=O)CSc1nnc(CSc2ncccn2)n1-c1ccccc1	11	1.1	1.1	x	-1
COc1ccc(C2=NN(C(=O)c3ccccc3)C(c3cccc([N+](=O)[O-])c3)C2)cc1 (stereo not given)	-18	x	x	x	x
O=C(O)C1CC=CCC1C(=O)NNc1ccccc1 (stereo not given)	-16	2.7*	1.9	12	-2
COc1ccc(S(=O)(=O)Nc2ccccc2C(F)(F)F)cc1	-1	0.9	0.8	-3	0
CCCCCCNC(=O)C(=O)NCCc1ccc(Cl)cc1	19	1.1	1.1	-10	47*
COCCn1c(CN2CCN(C)CC2)nc2c1c(=O)n(C)c(=O)n2C	85*	1	1	-2	2
CCOC(=O)C1CCCN(S(=O)(=O)c2cccs2)C1 (stereo not given)	57*	1	0.9	-7	-6
O=C(O)CCC(=O)/C=C/c1ccccc1	-11	0.9	0.8	x	12*
CN1CCN(C(=O)C2=C[C@@H](C3CC3)C[C@@H](OCc3ccc(CO)cc3)O2)CC1	-2	1	0.9	1	9.8*
Cn1c(CNC(=O)OC(C)(C)C)nnc1SCC(=O)N1CCOCC1	-10	x	x	-6	x
CCOC(=O)C1(C(=O)O)NC(=O)CC1c1ccccc1 (stereo not given)	-29	1.1	1.1	4	0
CC(NC(=O)C(=O)N/N=C\c1cccc([N+](=O)[O-])c1)c1ccccc1 (stereo not given)	14	1	0.9	-3	3
SMILES	Calpain2 inh	PMI act satM6P	PMI act	Rad51 HR inh	Efa HMGR inh
N#C/C(=C\c1ccc(OCC(N)=O)cc1)S(=O)(=O)c1ccccc1	-10	0.9	1	-1	-2
O=[N+]([O-])/C(=C\Nc1ccccc1Cl)S(=O)(=O)c1ccccc1	-6	2.4*	1.4	5	18*
Clc1cncc(Cl)c1NNc1c2ccccc2nc2ccccc12	-16	2.2*	1.6	5	-5
CC(C)(C)C1=Nn2c(nnc2-c2ccco2)SC1	-10	1	1	0	-4
COc1ccc(Cc2nnc(NC(=O)c3cccc(C)c3)s2)cc1	3	1.1	1	4	-4
O=C(NCc1n[nH]c(=S)n1-c1ccccc1)c1cccs1	-14	1.1	1	6	12*
COc1cc(Br)cc(CNc2ccc(F)c([N+](=O)[O-])c2)c1O	91*	0.8	0.9	1	0
CC(=O)Sc1nc(-c2ccccc2)[nH]c1S(=O)(=O)c1ccc(C)cc1	-13	2.2*	1.4	24	-2
Cc1ccc(NS(=O)(=O)c2ccc3c(c2)NC(=O)CC(=O)N3)cc1C	-21	1.1	1.1	14	9.9*
CC(=O)c1c(N2CCOCC2)nc2ccc(Cl)cc2c1-c1ccccc1	-12	x	x	x	x
O=C(/C=C/c1ccccc1)Nc1ccc(C(=O)N2CCCCC2)cc1	13	0.9	0.8	x	-3
CCN(CC)S(=O)(=O)c1ccc2oc(C(=O)NC(C)C)c(C)c2c1	-21	0.9	0.9	-6	0
CCN(CC)C(=O)CSc1nnc(CSc2ncccn2)n1C	-29	x	x	-2	x
CCc1ccc(NC(=S)NC(=O)CC(C)C)cc1	-4	0.9	0.9	10	0
COc1ccc(N2C(=O)N(Cc3ccccc3F)c3ccccc3S2(=O)=O)cc1	58*	1	0.9	11	-5
Cc1ccc2nc(NC(=O)CN(C)S(=O)(=O)c3cccc4nsnc34)sc2c1	53*	1	0.9	-5	-5
O=C1CSC(c2ccccn2)N1c1ccc(C(F)(F)F)cc1 (stereo not given)	-5	x	x	16	x
COc1cc(/C=C2\SC(=O)N(c3cccc(Cl)c3)C2=O)cc([N+](=O)[O-])c1O	66*	0.9	1	3	0
Cc1ccc(-n2c(SCC(=O)N(C)C3CCS(=O)(=O)C3)nc3ccccc3c2=O)cc1 (stereo not given)	-8	1.1	1	-5	18*
CC(=O)[C@@]1(O)CC[C@H]2[C@@H]3CCC4=CC(=O)CC[C@]4(C)[C@H]3CC[C@@]21C	6	1	1	-5	12*
O=C(CSc1nc2[nH]ncc2c(=O)[nH]1)Nc1ccccc1	3	1.1	1.1	x	1
COc1cc2nc(C3CCC3)nc(N3CCN(c4ccccc4OC)CC3)c2cc1OC	-46	0.8	0.8	x	4
Cc1nc(=S)c2ccccc2[nH]1	4	1.5	1.4	4	15*
O=[N+]([O-])c1cccc(S(=O)(=O)[N-]c2nc3ccccc3nc2-n2cc[n+](Cc3ccccc3)c2)c1	-8	x	x	-3	x
COCCCn1c(SCc2cc(=O)[nH]c3ccccc23)nnc1-c1ccco1	-11	0.9	0.8	4	-9
CCOc1cc(CNCc2cccnc2)ccc1OCC(=O)NC(C)(C)C	6	1.2	1.2	4	4
COc1ccc(-n2nnnc2SC(C)C(N)=O)cc1 (stereo not given)	1	0.9	0.9	9	-8
O=C(N/N=C/c1cc([N+](=O)[O-])ccc1O)NC12CC3CC(CC(C3)C1)C2	-42	1.2	1.1	-19	1
CC(C)OC(=O)CSc1nnc(COc2ccc([N+](=O)[O-])cc2)n1C	52*	1.1	1.1	-8	0
